The structures appear in SMILES notation. Some results are limits rather than exact numbers.

In general, IC50 refers to the midpoint of a concentration-inhibition curve. Higher therefore signals a need for much substance.

The species named for the experiment is Homo sapiens. The experiment in a line: In vitro inhibitory concentration against Chymotrypsin-like activity of the purified human placenta 20S Proteasome. Type of experiment: functional. In short, it runs like this:
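Purified human placenta 20S proteasome; chymotrypsin-like activity measured by cleavage of the fluorogenic substrate Suc-Leu-Val-Tyr-AMC (AMC release). Trypsin-like (Boc-Leu-Arg-Arg-AMC) and post-glutamyl-peptide hydrolytic-like (Z-Leu-Leu-Glu-AMC) substrates were used for the parallel selectivity assays.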
Consider `COc1ccc(CN[C@@H](C(=O)N[C@H](C(=O)NCc2ccc(OC)cc2O)C(C)C)[C@H](O)[C@H](Cc2ccccc2)NC(=O)[C@@H](NC(=O)CCc2cccc(N)c2)C(C)(C)C)cc1`, for which the IC50 worked out at 0.6 µM. On to `COc1ccc(CN[C@@H](C(=O)N[C@H](C(=O)NCc2ccc(OC)cc2O)C(C)C)[C@H](O)[C@H](Cc2ccccc2)NC(=O)[C@@H](NC(=O)OCc2cc(C)cc(C)c2)C(C)(C)C)cc1`, for which the IC50 is 1.1 µM. With `COc1ccc(CN[C@@H](C(=O)N[C@H](C(=O)NCc2ccc(OC)cc2O)C(C)C)[C@H](O)[C@H](Cc2ccccc2)NC(=O)[C@@H](NC(=O)OCc2cccc(N)c2)C(C)(C)C)cc1`, the midpoint of inhibition, the IC50, lay at 0.6 µM. The compound `COc1ccc(CN[C@@H](C(=O)N[C@H](C(=O)NCc2ccc(OC)cc2O)C(C)C)[C@H](O)[C@H](Cc2ccccc2)NC(=O)[C@@H](NC(=O)OCc2cccc3ccccc23)C(C)(C)C)cc1` displayed a half-inhibitory concentration (IC50) of 2 µM. The value for `COc1ccc(CN[C@@H](C(=O)N[C@H](C(=O)NCc2ccc(OC)cc2OC)C(C)C)[C@H](O)[C@H](Cc2ccccc2)NC(=O)[C@@H](NC(=O)OCc2ccccc2)C(C)C)cc1` was more than 20 µM. `COc1ccc(CN[C@@H](C(=O)N[C@H](C(=O)NCc2ccc(OC)cc2O)C(C)C)[C@H](O)[C@H](Cc2ccccc2)NC(=O)[C@@H](NC(=O)OC(C)(C)C)C(C)(C)C)cc1` displayed an IC50 of 27 µM.

Turning to `COc1ccc(CN[C@@H](C(=O)N[C@H](C(=O)NCc2ccc(OC)cc2O)C(C)C)[C@H](O)[C@H](Cc2ccccc2)NC(=O)[C@@H](NC(=O)OCc2ccccc2)C(C)(C)C)cc1`, the midpoint of inhibition, the IC50, lay at 0.9 µM. As for `COc1ccc(CN[C@@H](C(=O)N[C@H](C(=O)NCc2ccc(OC)cc2O)C(C)C)[C@H](O)[C@H](Cc2ccccc2)NC(=O)[C@@H](NC(=O)OCc2ccccc2)C(C)C)cc1`, the figure is 3.3 µM; as for `COc1ccc(CN[C@@H](C(=O)N[C@H](C(=O)NCc2ccc(OC)cc2O)C(C)C)[C@H](O)[C@H](Cc2ccccc2)NC(=O)[C@@H](N)C(C)(C)C)cc1`, 70 µM. As for `COc1ccc(CN[C@@H](C(=O)N[C@H](C(=O)NCc2ccc(OC)cc2O)C(C)C)[C@H](O)[C@H](Cc2ccccc2)NC(=O)[C@@H](NC(=O)Cc2cccc3ccccc23)C(C)(C)C)cc1`, the figure is 0.1 µM; as for `COc1ccc(CN[C@@H](C(=O)N[C@H](C(=O)NCc2ccc(OC)cc2O)C(C)C)[C@H](O)[C@H](Cc2ccccc2)NC(=O)[C@@H](NC(=O)OCc2cccc(C)c2)C(C)(C)C)cc1`, 0.5 µM; as for `COc1ccc(CN[C@@H](C(=O)N[C@H](C(=O)NCc2ccccc2O)C(C)C)[C@H](O)[C@H](Cc2ccccc2)NC(=O)[C@@H](NC(=O)OCc2ccccc2)C(C)(C)C)cc1`, 72 µM.

The record behind these values is ChEMBL document CHEMBL1134066, “A new structural class of selective and non-covalent inhibitors of the chymotrypsin-like activity of the 20S proteasome” (Bioorg Med Chem Lett, 2001).
